Experimental data: ChEMBL document CHEMBL1926577, “Novel 1,3,4-heterodiazole analogues: synthesis and in-vitro antitumor activity” (2012)
Calls of active or inactive are those of the source. No cut-off for these calls is given here.

Columns and labels:
Assay type in all cases: functional
[1] = Growth inhibition of human breast cancer cells after 48 hrs by coulter counter method; conditions: Cancer cell lines
Outline: (§1)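 NCI 60-line panel cells. Compound is dissolved in DMSO and diluted in phosphate-buffered saline, with final DMSO below 1%. It is added in duplicate wells to cultures at 6 × 10⁴ cells/ml and held at 37 °C, 5% CO₂, humidified, for 48 h. Cells are diluted 10-fold in saline, counted by Coulter counter and dilution-corrected. Vehicle controls contain PBS plus DMSO.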

HL-60(TB) = assay: Growth inhibition of human HL-60(TB) cells at 10 uM after 48 hrs by coulter counter method; conditions: HL-60, 48 h, read-out: GI
Outline: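 Single-dose screen on the NCI 60-line panel (leukemia subpanel). Compound is dissolved in DMSO and diluted in PBS, with final DMSO below 1%. Duplicate wells hold 6 × 10⁴ cells/ml at 37 °C, 5% CO₂, for 48 h. Cells are counted by Coulter counter after 10-fold saline dilution. Read-out is percent growth versus PBS/DMSO controls, expressed as % growth inhibition.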

K562 = assay: Growth inhibition of human K562 cells at 10 uM after 48 hrs by coulter counter method; conditions: K562, 48 h, read-out: GI
Outline: (§2)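 NCI 60-cell-line panel, single dose. Compound dissolved first in DMSO, then diluted in phosphate-buffered saline so that every final dilution held under 1% DMSO. Duplicate wells received cells at 6 × 10⁴ cells/ml. Controls held PBS/DMSO at the same dilution. Plates were incubated 48 h at 37 °C under 5% CO₂. Cells were then diluted 10-fold in saline and counted on a Coulter counter, with counts corrected for the dilution. Results are given as percent growth inhibition.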

SR = assay: Growth inhibition of human SR cells at 10 uM after 48 hrs by coulter counter method; conditions: read-out: GI; outline: as §2
NCI-H322M = assay: Growth inhibition of human NCI-H322M cells at 10 uM after 48 hrs by coulter counter method; conditions: read-out: GI; outline: as §2
NCI-H522 = assay: Growth inhibition of human NCI-H522 cells at 10 uM after 48 hrs by coulter counter method; conditions: NCI-H522, 48 h, read-out: GI; outline: as §2
HCT-15 = assay: Growth inhibition of human HCT15 cells at 10 uM after 48 hrs by coulter counter method; conditions: HCT-15, 48 h, read-out: GI; outline: as §2
KM12 = assay: Growth inhibition of human KM12 cells at 10 uM after 48 hrs by coulter counter method; conditions: KM12, 48 h, read-out: GI; outline: as §2
SK-MEL-2 = assay: Growth inhibition of human SK-MEL-2 cells at 10 uM after 48 hrs by coulter counter method; conditions: SK-MEL-2, 48 h, read-out: GI; outline: as §2
IGROV-1 = assay: Growth inhibition of human IGROV1 cells at 10 uM after 48 hrs by coulter counter method; outline: as §2
OVCAR-8 = assay: Growth inhibition of human OVCAR8 cells at 10 uM after 48 hrs by coulter counter method; conditions: OVCAR-8, 48 h, read-out: GI; outline: as §2
NCI/ADR-RES = assay: Growth inhibition of human NCI/ADR-RES cells at 10 uM after 48 hrs by coulter counter method; conditions: read-out: GI; outline: as §2
786-0 = assay: Growth inhibition of human 786-0 cells at 10 uM after 48 hrs by coulter counter method; conditions: 786-0, 48 h, read-out: GI; outline: as §2
SN12C = assay: Growth inhibition of human SN12C cells at 10 uM after 48 hrs by coulter counter method; conditions: read-out: GI; outline: as §2
BT-549 = assay: Growth inhibition of human BT549 cells at 10 uM after 48 hrs by coulter counter method; conditions: BT-549, 48 h, read-out: GI; outline: as §2
[2] = Growth inhibition of human CNS cancer cells after 48 hrs by coulter counter method; conditions: Cancer cell lines; outline: as §1
Melanoma cell = assay: Growth inhibition of human Melanoma cells after 48 hrs by coulter counter method; outline: as §1
[3] = read-out: LC50 (the source's name)

In the case of `O=C1CN2N=C(c3ccccc3)SC2=N1`, the GI50 [1] is reported as 6.9 µM, the TGI [1] is reported as 23.7 µM and the CC50 [1, 3] is reported as 71.3 µM. For the same molecule, the inhibition of growth at 10 µM (HL-60(TB)) was 21%, the inhibition of growth at 10 µM (K562) was 34.8% and the inhibition of growth at 10 µM (SR) was 36.3%. The inhibition of growth at 10 µM (NCI-H322M) was 22.1%, the inhibition of growth at 10 µM (NCI-H522) was 46.5% and the inhibition of growth at 10 µM (HCT-15) was 44.8%. The inhibition of growth at 10 µM (KM12) was 21.8%, the inhibition of growth at 10 µM (SK-MEL-2) was 14.1% and the “growth inhibition (GI)” value (IGROV-1) was “Active”. The inhibition of growth at 10 µM (OVCAR-8) was 35.3%, the inhibition of growth at 10 µM (NCI/ADR-RES) was 17.9% and the inhibition of growth at 10 µM (786-0) was 25.1%. For the same molecule, the inhibition of growth at 10 µM (SN12C) was 32.9%, the inhibition of growth at 10 µM (BT-549) was 53.4% and the GI50 [2] was 8.7 µM. For the same molecule, the TGI [2] was 18.8 µM, the CC50 [2, 3] was 51.3 µM and the GI50 (Melanoma cell) was 8 µM. The LC50 (Melanoma cell) was 51.4 µM and the TGI (Melanoma cell) was 20.1 µM.
